Shown are actives, neighbours in structure and some others; about 5.8% of the full set was active somewhere.
KDM4C inh: blocks human GASC-1 (KDM4C) demethylase activity | GST-KDM4C 2-372, H3K9me3 peptide, LANCE TR-FRET | inhibition, % at 12.5 µM | 96,000 tested, 0.15% active;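 active = mean replicate inhibition above about 25%, with at least 55% of replicates also reaching it, limit read from the data, passing the limit was not always enough; inconclusive = only one of those two conditions met; inactive = neither condition met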
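Test system – GST-tagged GASC-1 (JMJD2C) catalytic fragment, aa 2-372 · Medium – HEPES buffer, pH 7.5, plus ascorbate · Reagent – H3K9me3 peptide with Fe(II)/2OG · Compound – one test concentration per compound · Timing – 30 min reaction, 60 min detection, RT · Technique – TR-FRET with Eu antibody and ULight streptavidin, EDTA stop · Read-out basis – inhibition from TR-FRET ratio decrease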
T cruzi growth-1: inhibitors of T. cruzi proliferation; T. cruzi beta-gal in NIH3T3, GalScreen luminescence, 90 h; AID 624255; 77,000 tested, 5.9% active; inhibition, % at 8.34 µM;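 active = mean inhibition above about 93%, with at least 55% of replicates each passing it, limit read from the data, passing the limit was not always enough; inconclusive = only one of those two conditions holds; inactive = neither condition holds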
IDH1 mut inh: IDH1 R132H (human) inhibition; IDH1 R132H reductase, diaphorase/resazurin fluorescence, 60 min; inhibition, % at 10 µM; 70,000 tested, 0.18% active; in the data active = inhibition above about 34%; inconclusive = no clear call, values can overlap the other calls; inactive = below about 11%
Target sequence (O75874 whole entry R132H): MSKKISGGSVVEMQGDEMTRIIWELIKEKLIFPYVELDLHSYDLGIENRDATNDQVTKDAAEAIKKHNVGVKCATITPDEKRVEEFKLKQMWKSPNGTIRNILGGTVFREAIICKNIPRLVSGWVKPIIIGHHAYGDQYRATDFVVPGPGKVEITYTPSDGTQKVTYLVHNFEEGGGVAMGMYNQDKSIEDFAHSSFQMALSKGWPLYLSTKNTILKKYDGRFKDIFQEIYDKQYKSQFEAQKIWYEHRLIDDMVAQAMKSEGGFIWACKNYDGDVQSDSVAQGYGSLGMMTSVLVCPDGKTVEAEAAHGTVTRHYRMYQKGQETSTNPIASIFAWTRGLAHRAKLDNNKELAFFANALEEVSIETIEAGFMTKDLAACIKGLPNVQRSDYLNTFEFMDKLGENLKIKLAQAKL
Pf Dd2 growth: blocks growth of Plasmodium falciparum Dd2 parasites. P. falciparum Dd2 growth, SYBR Green, 72 h; stronger effect = lower value. activity change, % at 10 µM. 94,000 tested, 2.3% active. AID 1159554; in the data active = activity change below about -80%; inconclusive = no clear call, values can overlap the other calls
T cruzi growth-2: inhibitors of T. cruzi proliferation | T. cruzi beta-gal in NIH3T3, GalScreen luminescence, 90 h | 5,600 tested, 72% active | shares compounds with T cruzi growth-1 | inhibition, % at 8.35 µM;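 active = mean replicate inhibition above about 95% and at least 55% of replicates individually reaching it, limit read from the data; inconclusive = only one of the two criteria is met; inactive = neither criterion is met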
T cruzi growth-3: inhibitors of T. cruzi proliferation | shares compounds with T cruzi growth-1 | T. cruzi beta-gal in NIH3T3, GalScreen luminescence, 90 h | inhibition, % at 2.09 µM | 5,600 tested, 21% active;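 active = mean inhibition above about 95%, with at least 55% of replicates also reaching it, limit read from the data; inconclusive = meets just one of the two conditions; inactive = meets neither condition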
NIH3T3 tox: cytotoxicity in mouse NIH/3T3 fibroblasts. 5,600 tested, 14% active. NIH/3T3 viability, CellTiter-Glo ATP luminescence, 90 h. shares compounds with T cruzi growth-1. cytotoxicity (signal decrease), % at 8.35 µM;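 active = mean signal decrease across replicates above about 35% based on untreated-well scatter, with enough replicates individually passing, limit read from the data; inconclusive = no rule stated though some were filed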
NIH3T3 tox 2: cytotoxicity in mouse NIH/3T3 fibroblasts; shares compounds with T cruzi growth-1; 5,600 tested, 56% active; NIH/3T3 viability, CellTiter-Glo ATP luminescence, 90 h; inhibition, % at 24.9 µM;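 active = mean loss of cell viability signal at or above a set limit, and enough replicates individually reaching it; inconclusive = meets only the mean limit or only the replicate share; inactive = meets neither condition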
Numbers stand for hits; i = inactive; ? = inconclusive; nt = not tested or not shown.

SMILES	KDM4C inh	T cruzi growth-1	IDH1 mut inh	Pf Dd2 growth	T cruzi growth-2	T cruzi growth-3	NIH3T3 tox	NIH3T3 tox 2
COCC#Cc1ccc2c(c1)O[C@@H](CN(C)CC1CCCCC1)[C@H](C)CN([C@@H](C)CO)S2(=O)=O	i	?	i	i	102.7	i	?	105.0
CCC(=O)N1CCC2(CC1)CN(C(C)=O)[C@@H](CO)c1[nH]c3cc(OC)ccc3c12	i	nt	nt	i	nt	nt	nt	nt
O=C(CSc1nc2sc3c(c2c(=O)n1Cc1ccco1)CCC3)c1ccccc1	nt	nt	i	nt	nt	nt	nt	nt
Cc1ccccc1OCc1nn2c(COc3ccccc3)nnc2s1	nt	nt	i	nt	nt	nt	nt	nt
C[C@H](CO)N1C[C@H](C)[C@H](CN(C)S(=O)(=O)c2cccs2)OCCCC[C@H](C)Oc2ccc(NS(=O)(=O)c3ccc(Cl)cc3)cc2C1=O	i	104.3	i	i	102.0	i	i	i
C[C@@H]1CN([C@H](C)CO)S(=O)(=O)c2ccc(-c3ccncc3)cc2O[C@@H]1CN(C)Cc1cccnc1	nt	i	nt	i	nt	nt	nt	nt
Nc1cc(N)nc(SCC(=O)c2ccc(F)cc2)n1	nt	nt	i	nt	nt	nt	nt	nt
C[C@@H](O)C#Cc1ccc([C@H]2[C@H](CO)N3CCCCN(C(=O)c4cccc(F)c4)C[C@@H]23)cc1	i	97.5	nt	i	106.8	i	i	49.6
O=C(CSc1nc2ccc([N+](=O)[O-])cc2s1)Nc1cc(Cl)cc(Cl)c1	nt	nt	i	nt	nt	nt	nt	nt
Cc1ccc(S(=O)(=O)NC(C(=O)Oc2cc3oc(=O)cc(-c4ccccc4)c3cc2Cl)C(C)C)cc1 (stereo not given)	nt	nt	i	nt	nt	nt	nt	nt
COc1ccc(NC(=O)N2CCCCN3[C@@H](CO)[C@H](c4ccc(C5=CCCCC5)cc4)[C@@H]3C2)cc1	i	i	nt	i	nt	nt	nt	nt
O=C(Nc1ccc(F)cc1)N1CCCCN2[C@H](CO)[C@H](c3ccc(-c4cccc(F)c4)cc3)[C@@H]2C1	i	118	nt	i	108	i	i	72
Cc1ccc(-c2ccc3c(c2)O[C@H](CN(C)Cc2ccncc2)[C@H](C)CN([C@@H](C)CO)S3(=O)=O)cc1	i	118.7	nt	i	i	i	?	99.0
C[C@H]1CN([C@@H](C)CO)C(=O)c2cc(C#CCc3ccccc3)cnc2O[C@@H]1CN(C)Cc1cccc(F)c1	i	?	i	i	i	i	i	104
CC(C)C#Cc1ccc2c(c1)O[C@H](CN(C)C(=O)c1cccc(F)c1)[C@@H](C)CN([C@@H](C)CO)S2(=O)=O	i	101.3	i	i	102.6	i	i	34.5
Cc1ccccc1NC(=O)CSc1ncnc2c1sc1nc(N3CCOCC3)c3c(c12)CCCC3	nt	nt	i	nt	nt	nt	nt	nt
CC(C)C#Cc1ccc2c(c1)O[C@@H](CN(C)Cc1ccncc1)[C@@H](C)CN([C@H](C)CO)S2(=O)=O	i	107	i	i	i	i	i	?
CCC(=O)N(C)C[C@@H]1Oc2cc(C#CCC3CCCC3)ccc2S(=O)(=O)N([C@H](C)CO)C[C@H]1C	i	i	i	i	nt	nt	nt	nt
CC(=O)N(C)C[C@@H]1[C@@H](c2ccc(C3=CCCC3)cc2)[C@@H](CO)N1CC1CC1	i	i	nt	i	nt	nt	nt	nt
COc1cccc(S(=O)(=O)N(C)C[C@@H]2OCc3ccccc3-c3ccccc3C(=O)N([C@@H](C)CO)C[C@@H]2C)c1	i	105	nt	i	i	i	i	i
CC1=CCC(C(C)(C)O[C@@H]2O[C@H](C)[C@@H](O)[C@H](O)[C@H]2O)CC1 (stereo not given in full)	nt	nt	i	nt	nt	nt	nt	nt
CN1C(=O)c2cc(NS(=O)(=O)c3ccc(Cl)cc3)ccc2OC[C@H]2O[C@@H](CC(=O)N3CCc4ccccc4C3)CC[C@@H]21	i	113	nt	i	104	i	i	71

High-throughput results deposited in PubChem by Broad Institute.
